Experiments:
CWR22R [1] = assay: Antiproliferative activity against human 22Rv1 cells after 96 hrs by Oncotest monolayer assay; type: functional, cell-based
In short: (§1)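 Cells from exponential-phase cultures seeded at 8000-12,000 cells/well, left 24 h to recover, then given compound at 10 concentrations in half-log steps up to 100 µM, in triplicate. After 96 h total exposure, wells were PBS-washed and stained with 7 µg/ml propidium iodide plus 0.1% Triton X-100 for 1-2 h at room temperature. Fluorescence (ex 530/em 620 nm) was read. Absolute IC50 was obtained by non-linear regression.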

Androgen receptor = biological target: T1, Androgen receptor (Homo sapiens, UniProt P10275); assay: Antagonist activity against androgen receptor (unknown origin)
T1 sequence (P10275 whole entry): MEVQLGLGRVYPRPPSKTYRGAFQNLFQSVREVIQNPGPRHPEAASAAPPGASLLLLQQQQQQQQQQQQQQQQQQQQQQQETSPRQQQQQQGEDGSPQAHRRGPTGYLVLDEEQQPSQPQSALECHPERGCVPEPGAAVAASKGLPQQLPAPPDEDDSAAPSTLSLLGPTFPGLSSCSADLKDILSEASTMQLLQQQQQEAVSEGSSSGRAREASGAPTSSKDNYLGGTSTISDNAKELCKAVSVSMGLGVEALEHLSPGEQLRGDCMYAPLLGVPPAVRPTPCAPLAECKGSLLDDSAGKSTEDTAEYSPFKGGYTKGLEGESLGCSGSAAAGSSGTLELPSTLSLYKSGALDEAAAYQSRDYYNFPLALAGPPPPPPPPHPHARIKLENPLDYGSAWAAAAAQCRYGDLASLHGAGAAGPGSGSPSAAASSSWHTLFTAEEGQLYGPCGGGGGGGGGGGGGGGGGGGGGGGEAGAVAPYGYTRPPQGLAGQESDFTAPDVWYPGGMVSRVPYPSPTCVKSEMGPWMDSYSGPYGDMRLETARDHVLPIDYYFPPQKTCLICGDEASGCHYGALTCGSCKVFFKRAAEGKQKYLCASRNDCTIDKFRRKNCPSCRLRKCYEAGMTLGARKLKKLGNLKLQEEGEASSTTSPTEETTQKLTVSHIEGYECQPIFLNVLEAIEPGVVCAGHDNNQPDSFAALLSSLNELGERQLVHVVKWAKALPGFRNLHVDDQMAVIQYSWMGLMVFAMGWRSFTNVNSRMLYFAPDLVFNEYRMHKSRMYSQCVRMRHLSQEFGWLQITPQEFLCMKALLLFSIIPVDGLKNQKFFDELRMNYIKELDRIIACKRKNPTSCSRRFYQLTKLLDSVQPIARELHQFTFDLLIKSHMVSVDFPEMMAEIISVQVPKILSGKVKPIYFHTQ

MCF7 = assay: Antiproliferative activity against human MCF7 cells after 96 hrs by Oncotest monolayer assay; type: functional, cell-based; in short: as §1
CWR22R [2] = assay: Potency index, ratio IC50 of bicalutamide to IC50 of compound for antiproliferative activity against human 22Rv1 cells; type: functional
CWR22R [3] = assay: Potency index, ratio IC50 of enzalutamide to IC50 of compound for antiproliferative activity against human 22Rv1 cells; type: functional
[4] = Homo sapiens, 22Rv1, 96 h, read-out: IC50
[5] = Homo sapiens, MCF7, 96 h, read-out: IC50

## CC(C)(C)c1ccc(C(=O)COc2ccc3c(C(F)(F)F)cc(=O)oc3c2)cc1
CWR22R [1]; cwr22r
  IC50: Not Active
Androgen receptor
  IC50: Not Active
MCF7; mcf7
  IC50: Not Active

## Cc1cc(=O)oc2cc(OCC(=O)c3ccc(C(C)(C)C)cc3)ccc12
CWR22R [1]; [4]
  IC50: 22.3 µM
CWR22R [2]
  Ratio IC50: 2
MCF7; [5]
  IC50: 20.7 µM

## Cc1cc(=O)oc2cc(OCC(=O)c3ccc(F)cc3)ccc12
CWR22R [1]; [4]
  IC50: > 100 µM
Androgen receptor
  IC50: Not Active
MCF7; [5]
  IC50: > 100 µM

## Cc1cc(=O)oc2cc(OCC(=O)c3ccc4c(c3)OCCCO4)ccc12
CWR22R [1]; [4]
  IC50: > 100 µM
Androgen receptor
  IC50: Not Active
MCF7; [5]
  IC50: > 100 µM

## Cc1ccc(C(=O)COc2ccc3c(C(F)(F)F)cc(=O)oc3c2)cc1
CWR22R [1]; cwr22r
  IC50: Not Active
Androgen receptor
  IC50: Not Active
MCF7; mcf7
  IC50: Not Active

## Cc1cc(=O)oc2cc(OCC(=O)c3cccc(C(F)(F)F)c3)ccc12
CWR22R [1]; [4]
  IC50: > 100 µM
Androgen receptor
  IC50: Not Active
MCF7; [5]
  IC50: 38.4 µM

## Cc1cc(=O)oc2cc(OCC(=O)c3ccc(OC(F)(F)F)cc3)ccc12
CWR22R [1]; [4]
  IC50: > 100 µM
Androgen receptor
  IC50: Not Active
MCF7; [5]
  IC50: > 100 µM

## O=C(COc1ccc2c(C(F)(F)F)cc(=O)oc2c1)c1ccc2ccccc2c1
CWR22R [1]; cwr22r
  IC50: Not Active
Androgen receptor
  IC50: Not Active
MCF7; mcf7
  IC50: Not Active

## Cc1cc(=O)oc2cc(OCC(=O)c3ccc(C(F)(F)F)cc3)ccc12
CWR22R [1]; [4]
  IC50: > 100 µM
Androgen receptor
  IC50: Not Active
MCF7; [5]
  IC50: > 100 µM

## O=C(COc1ccc2c(C(F)(F)F)cc(=O)oc2c1)c1cc(C(F)(F)F)cc(C(F)(F)F)c1
CWR22R [1]; cwr22r
  IC50: Not Active
Androgen receptor
  IC50: Not Active
MCF7; mcf7
  IC50: Not Active

## O=C(COc1ccc2c(C(F)(F)F)cc(=O)oc2c1)c1ccccc1C(F)(F)F
CWR22R [1]; cwr22r
  IC50: Not Active
Androgen receptor
  IC50: Not Active
MCF7; mcf7
  IC50: Not Active

## Cc1cc(=O)oc2cc(OCC(=O)c3cc(C(F)(F)F)cc(C(F)(F)F)c3)ccc12
CWR22R [1]; [4]
  IC50: 0.93 µM
CWR22R [2]
  Ratio IC50: 50
MCF7; [5]
  IC50: 0.47 µM
CWR22R [3]
  Ratio IC50: > 30

## O=C(COc1ccc2c(C(F)(F)F)cc(=O)oc2c1)c1ccccc1
CWR22R [1]; cwr22r
  IC50: Not Active
Androgen receptor
  IC50: Not Active
MCF7; mcf7
  IC50: Not Active

## O=C(COc1ccc2c(C(F)(F)F)cc(=O)oc2c1)c1ccc(F)cc1
CWR22R [1]; cwr22r
  IC50: Not Active
Androgen receptor
  IC50: Not Active
MCF7; mcf7
  IC50: Not Active

## COc1cccc(C(=O)COc2ccc3c(C(F)(F)F)cc(=O)oc3c2)c1
CWR22R [1]; cwr22r
  IC50: Not Active
Androgen receptor
  IC50: Not Active
MCF7; mcf7
  IC50: Not Active

## COc1ccc(C(=O)COc2ccc3c(C)cc(=O)oc3c2)cc1
CWR22R [1]; [4]
  IC50: > 100 µM
Androgen receptor
  IC50: Not Active
MCF7; [5]
  IC50: > 100 µM

## Cc1cc(=O)oc2cc(OCC(=O)c3ccccc3)ccc12
CWR22R [1]; [4]
  IC50: > 100 µM
Androgen receptor
  IC50: Not Active
MCF7; [5]
  IC50: > 100 µM

## CCOC(=O)C(CC)Oc1ccc2c(C)cc(=O)oc2c1 (configuration not stated)
Androgen receptor; read-out: IC50
  IC50: 5 µM

## Cc1cc(=O)oc2cc(OC(C)C(=O)c3ccccc3)ccc12 (configuration not stated)
Androgen receptor; read-out: IC50
  IC50: 5.09 µM

## CNC(=O)c1ccc(N2C(=S)N(c3ccc(C#N)c(C(F)(F)F)c3)C(=O)C2(C)C)cc1F [ENZALUTAMIDE]
CWR22R [1]; [4]
  IC50: 31.8 µM

## Cc1cc(=O)oc2cc(OCC(=O)c3ccccc3C(F)(F)F)ccc12
CWR22R [1]; [4]
  IC50: 20.4 µM
CWR22R [2]
  Ratio IC50: 2
MCF7; [5]
  IC50: 43.2 µM

## CC(O)(CS(=O)(=O)c1ccc(F)cc1)C(=O)Nc1ccc(C#N)c(C(F)(F)F)c1 (configuration not stated) [BICALUTAMIDE]
CWR22R [1]; [4]
  IC50: 46.2 µM

## N#Cc1ccc(C(=O)COc2ccc3c(C(F)(F)F)cc(=O)oc3c2)cc1
CWR22R [1]; cwr22r
  IC50: Not Active
Androgen receptor
  IC50: Not Active
MCF7; mcf7
  IC50: Not Active

## Cc1ccc(C(=O)COc2ccc3c(C)cc(=O)oc3c2)cc1
CWR22R [1]; [4]
  IC50: > 100 µM
Androgen receptor
  IC50: Not Active
MCF7; [5]
  IC50: > 100 µM

## O=C(COc1ccc2c(C(F)(F)F)cc(=O)oc2c1)c1ccc2c(c1)OCCCO2
CWR22R [1]; cwr22r
  IC50: Not Active
Androgen receptor
  IC50: Not Active
MCF7; mcf7
  IC50: Not Active

## CC(C)(C)C(=O)COc1ccc2c(C(F)(F)F)cc(=O)oc2c1
CWR22R [1]; cwr22r
  IC50: Not Active
Androgen receptor
  IC50: Not Active
MCF7; mcf7
  IC50: Not Active

## COc1ccc(C(=O)COc2ccc3c(C(F)(F)F)cc(=O)oc3c2)cc1
CWR22R [1]; cwr22r
  IC50: Not Active
Androgen receptor
  IC50: Not Active
MCF7; mcf7
  IC50: Not Active

## Cc1cc(=O)oc2cc(OCC(=O)c3ccc4ccccc4c3)ccc12
CWR22R [1]; [4]
  IC50: > 100 µM
Androgen receptor
  IC50: Not Active
MCF7; [5]
  IC50: > 100 µM

## O=C(COc1ccc2c(C(F)(F)F)cc(=O)oc2c1)c1cccc(C(F)(F)F)c1
CWR22R [1]; cwr22r
  IC50: Not Active
Androgen receptor
  IC50: Not Active
MCF7; mcf7
  IC50: Not Active

## COc1cccc(C(=O)COc2ccc3c(C)cc(=O)oc3c2)c1
CWR22R [1]; [4]
  IC50: 8.41 µM
MCF7; [5]
  IC50: 2.21 µM

## Cc1cc(=O)oc2cc(OCC(=O)c3ccc(C#N)cc3)ccc12
CWR22R [1]; [4]
  IC50: > 100 µM
Androgen receptor
  IC50: Not Active
MCF7; [5]
  IC50: > 100 µM

## O=C(COc1ccc2c(C(F)(F)F)cc(=O)oc2c1)c1ccc(OC(F)(F)F)cc1
CWR22R [1]; cwr22r
  IC50: Not Active
Androgen receptor
  IC50: Not Active
MCF7; mcf7
  IC50: Not Active

## O=C(COc1ccc2c(C(F)(F)F)cc(=O)oc2c1)c1ccc(C(F)(F)F)cc1
CWR22R [1]; cwr22r
  IC50: Not Active
Androgen receptor
  IC50: Not Active
MCF7; mcf7
  IC50: Not Active

## Cc1cc(=O)oc2cc(OCC(=O)C(C)(C)C)ccc12
Androgen receptor; read-out: IC50
  IC50: 3.76 µM
